5 compounds from ChEMBL document CHEMBL1811851, “Identification of a potent, state-dependent inhibitor of Nav1.7 with oral efficacy in the formalin model of persistent pain” (J Med Chem, 2011) can be followed below.

One may read the solubility as the dissolved amount per volume that the medium holds. A low value points to little dissolved substance. Broadly, the Papp is the rate of passage across a membrane or cell layer, normalised by area and donor concentration. As usually defined, the AUC is the area under the concentration-time curve, a measure of exposure. Broadly, the bioavailability is dose-corrected exposure relative to a reference, in per cent. A high value points to much systemic uptake.

Data set [1] is described as follows: Aqueous solubility of the compound in PBS pH 7.4. The class given is physicochemical.
Data set [2] can be described thus: Aqueous solubility of the compound in 0.01 N HCl. In kind it is physicochemical.
Data set [3] concerns LLC-PK1. The data set can be described thus: Apparent permeability of the compound from basolateral to apical direction in pig LLC-PK1 cells expressing human MDR1. The class given is ADME, cell-based, Sus scrofa. The method in brief: (§1)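 MDR1-LLC-PK1 pig kidney cells expressing human MDR1; compound at 5 μM with 0.1% BSA; apparent permeability measured apical-to-basolateral and basolateral-to-apical.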

Data set [4] can be described thus: Aqueous solubility of the compound in SIF pH 6.8. The class given is physicochemical.
The nature of data set [5]: AUC in Sprague-Dawley rat at 0.5 mg/kg, iv. In kind it is ADME, organism-based. More on the design: dose 0.5 mg/kg, route intravenous. The following applies: plasma. A digest of the protocol:
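Male Sprague-Dawley rats dosed intravenously at 0.5 mg/kg in 0.5 mL/kg of 100% DMSO; pharmacokinetic parameters derived from plasma exposure.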

For data set [6], the system named is LLC-PK1. The data set can be described thus: Apparent permeability of the compound from apical to basolateral direction in pig LLC-PK1 cells expressing human MDR1. The class given is ADME, cell-based, Sus scrofa. A digest of the protocol:
as §1

Data set [7] in a line: Oral bioavailability in Sprague-Dawley rat at 2 mg/kg. In kind it is ADME, organism-based. The following applies: in vivo. The method in brief: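 Male Sprague-Dawley rats; oral dose 2 mg/kg in 10 mL/kg vehicle (30% hydroxypropyl-β-cyclodextrin pH 2.2 with methanesulfonic acid, or 1% Tween 80/2% HPMC pH 2.2 with HCl), compared with 0.5 mg/kg iv in DMSO.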
Data set [8] deals with Rattus norvegicus. The experiment in a line: Plasma concentration in Sprague-Dawley rat at 20 mg/kg, po by open-field test. More on the design: dose 20 mg/kg, route oral. As to conditions: in vivo. The class given is ADME, organism-based. The method in brief: (§2)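 Naive rats given oral doses of 3–30 mg/kg (n = 8 per dose), timed so recording began at the same post-dose interval as the formalin test; open-field photobeam beam breaks binned every 5 min and totalled; plasma drug measured; one-way ANOVA with Dunnett's versus vehicle.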

The subject of data set [9] is Rattus norvegicus. The data set can be described thus: Plasma concentration in Sprague-Dawley rat at 10 mg/kg, po by open-field test. The class given is ADME, organism-based. Further details: dose 10 mg/kg, route oral. As to conditions: in vivo. The method in brief:
as §2

Data set [10] deals with Rattus norvegicus. The experiment in a line: Plasma concentration in formalin-induced Sprague-Dawley rat at 10 mg/kg, po by open-field test. In kind it is ADME, organism-based. The following applies: in vivo. Further details: dose 10 mg/kg, route oral. The method in brief:
(§3)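 Rats dosed orally 2 h before formalin; plasma sampled right after the formalin test (3 h post-dose) for total drug concentration.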

Data set [11] has as its system Rattus norvegicus. The experiment in a line: Plasma concentration in formalin-induced Sprague-Dawley rat at 20 mg/kg, po by open-field test. Further details: dose 20 mg/kg, route oral. In kind it is ADME, organism-based. The following applies: in vivo. The method in brief:
as §3

In data set [12] the test system is Rattus norvegicus. The experiment in a line: Plasma concentration in Sprague-Dawley rat at 3 mg/kg, po by open-field test. In kind it is ADME, organism-based. More on the design: dose 3 mg/kg, route oral. As to conditions: in vivo. The method in brief: as §2
The subject of data set [13] is Rattus norvegicus. The experiment in a line: Plasma concentration in Sprague-Dawley rat at 30 mg/kg, po by open-field test. The following applies: in vivo. Further details: dose 30 mg/kg, route oral. In kind it is ADME, organism-based. The method in brief: as §2
Data set [14] relates to Rattus norvegicus. The data set can be described thus: Plasma concentration in formalin-induced Sprague-Dawley rat at 30 mg/kg, po by open-field test. In kind it is ADME, organism-based. More on the design: dose 30 mg/kg, route oral. As to conditions: in vivo. The method in brief:
as §3

The test system of data set [15] is Rattus norvegicus. The experiment in a line: Plasma concentration in formalin-induced Sprague-Dawley rat at 3 mg/kg, po by open-field test. The class given is ADME, organism-based. More on the design: dose 3 mg/kg, route oral. As to conditions: in vivo. The method in brief: as §3
The subject of the next data set is Plasma. The data set can be described thus: Unbound plasma concentration in Sprague-Dawley rat at 3 mg/kg, po. The following applies: in vivo. In kind it is ADME, organism-based. Further details: dose 3 mg/kg, route oral.

The structures appear in SMILES notation. ≈ marks a conversion by molar mass, not a printed value.

On to `CC(=O)Nc1cccc(Nc2ncnc(N3CCc4ccccc4C3)n2)c1`, for which the results for the solubility in data set [1], in data set [2] and in data set [4] were 1 µg/mL (≈ 2.77 µM), 42 µg/mL (≈ 117 µM) and 31 µg/mL (≈ 86 µM), respectively. Further, the Papp in the data set on LLC-PK1 [3] and with LLC-PK1 [6] was 29.3 ×10⁻⁶ cm/s in each case. The compound also yielded an AUC in data set [5] of 126 ng·h/mL.
In the case of `CC(=O)Nc1cccc(Nc2ncnc(N3CCC(Oc4ccccc4)CC3)n2)c1`, the solubility was 11 µg/mL (≈ 27.2 µM) in [1], more than 200 µg/mL in data set [2] and 110 µg/mL (≈ 272 µM) in data set [4]. Also, the Papp with LLC-PK1 [3] and in the data set on LLC-PK1 [6] was 26.1 ×10⁻⁶ cm/s each time. For the same compound, in data set [7], the bioavailability turned out to be 52%.
`CC(=O)Nc1cccc(Nc2ncnc(N3CCC(OCc4ccccc4)CC3)n2)c1`: the solubility in data set [1] turned out to be 15 µg/mL (≈ 35.8 µM); in data set [2], 157 µg/mL (≈ 375 µM); in [4], 86 µg/mL (≈ 205 µM). The Papp in the data set with LLC-PK1 [3] and in the data set with LLC-PK1 [6] was 22.2 ×10⁻⁶ cm/s throughout. The bioavailability in data set [7] came to 19%.
`CC(=O)Nc1cccc(Nc2ncnc(N3CCC(OCc4ccc(C(F)(F)F)cc4)CC3)n2)c1C`: in [7], the bioavailability was found to be 27%.
As for `CC(=O)Nc1cccc(Nc2ncnc(N3CCC(OCc4ccc(OC(F)(F)F)cc4)CC3)n2)c1C`, the concentration in the data set on Rattus norvegicus [8] came to 2900 nM; in the data set with Rattus norvegicus [9], 1400 nM; with Rattus norvegicus [10], 1400 nM; with Rattus norvegicus [11], 3200 nM; with Rattus norvegicus [12], 500 nM; in the data set on Rattus norvegicus [13], 5400 nM. Further, the concentration with Rattus norvegicus [14] turned out to be 4400 nM; in the data set with Rattus norvegicus [15] it was 500 nM. This compound displayed a bioavailability in data set [7] of 67%. Besides, the “Cp(f)” value in the data set with Plasma is 14 nM.
